ChEMBL document CHEMBL1124453, “18-cycloalkyl analogues of enisoprost” (1989)

Experiments:
[1] = test system: Rattus norvegicus; test: Activity for diarrheagenic effect in rats by intragastric administration and the value ranges between 37-77; format: functional; conditions: po
Outline: (§1)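 Adult male Charles River rats (210–230 g), individually housed, fasted 24 h with water ad libitum. Logarithmically graded prostaglandin doses given orally (intragastric), N = 6-12 per group. Diarrhea scored all-or-none over 8 h after dosing. Prostaglandin stock 1 mg/mL in absolute ethanol, diluted in phosphate buffer pH 7.4 to at most 20% ethanol.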

[2] = test system: Canis familiaris; test: Activity for gastric antisecretory activity in dogs by intrapouch administration and the value ranges between 0.017-0.032; format: functional; conditions: Canis lupus familiaris, Stomach
Outline: (§2)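 Adult female beagles (6-11 kg) with innervated Pavlov pouches, fasted 24 h with water available. Prostaglandin in isosmotic phosphate buffer pH 7.4 (≤20% ethanol) or vehicle given into the pouch via Thomas cannula after a 30-min basal collection. Canned food fed 30 min later. Juice collected at 30-min intervals for 4 h; acid output = volume × acidity.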

[3] = test system: Canis familiaris; test: Activity for gastric antisecretory activity in dogs by intrapouch administration and the value ranges between 63.2-76.9; format: functional; conditions: Canis lupus familiaris, Stomach; outline: as §2
[4] = test system: Rattus norvegicus; test: Activity for diarrheagenic effect in rats by intragastric administration; format: functional; conditions: po; outline: as §1
[5] = test system: Canis familiaris; test: Activity for gastric antisecretory activity in dogs by intrapouch administration and the value ranges between 0.069-0.096; format: functional; conditions: Canis lupus familiaris, Stomach; outline: as §2
[6] = test system: Rattus norvegicus; test: Activity for diarrheagenic effect in rats by intragastric administration and the value ranges between 141-1134; format: functional; conditions: po; outline: as §1
[7] = test system: Canis familiaris; test: No inhibitory activity (3 ug/kg) for gastric antisecretory activity in dogs by intrapouch administration; format: functional, Canis lupus familiaris, Stomach
Outline: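 Food-stimulated Pavlov-pouch beagles were dosed intrapouch, highest dose tested 3.0 µg/kg, in phosphate buffer pH 7.4 with at most 20% ethanol. Gastric juice was collected at 30-min intervals for 4 h after feeding. Percent reduction of total acid output (volume × acidity) from control was calculated.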

[8] = test system: Canis familiaris; test: Activity for gastric antisecretory activity in dogs by intrapouch administration; format: functional; conditions: Canis lupus familiaris, Stomach; outline: as §2
[9] = test system: Canis familiaris; test: Activity for gastric antisecretory activity in dogs by intrapouch administration and the value ranges between 0.083-0.094; format: functional; conditions: Canis lupus familiaris, Stomach; outline: as §2
[10] = test system: Rattus norvegicus; test: Activity for diarrheagenic effect in rats by intragastric administration and the value ranges between 106-698; format: functional; conditions: po; outline: as §1
[11] = test system: Canis familiaris; test: Activity for gastric antisecretory activity in dogs by intrapouch administration and the value ranges between 0.06-0.12; format: functional; conditions: Canis lupus familiaris, Stomach; outline: as §2
[12] = test system: Rattus norvegicus; test: Activity for diarrheagenic effect in rats by intragastric administration and the value ranges between 947-1848; format: functional; conditions: po; outline: as §1

CCCCC(C)(O)C/C=C/[C@H]1[C@H](O)CC(=O)[C@@H]1CC/C=C\CCC(=O)OC (stereo partly drawn) [ENISOPROST]
ED50 [1]: 0.049 mg/kg | ED50 [2]: 0.023 µg/kg

COC(=O)CC/C=C\CC[C@H]1C(=O)C[C@@H](O)[C@@H]1/C=C/CC(C)(O)CCC1CCCCC1 (stereo partly drawn)
ED50 [3]: 0.07 mg/kg | ED50 [4]: > 3.16 mg/kg

COC(=O)CC/C=C\CC[C@H]1C(=O)C[C@@H](O)[C@@H]1/C=C/CC(C)(O)CCC1CCC1 (stereo partly drawn)
ED50 [5]: 0.09 µg/kg | ED50 [6]: 0.316 mg/kg

COC(=O)CC/C=C\CC[C@H]1C(=O)C[C@@H](O)[C@@H]1/C=C/CC(C)(O)CCCCO (stereo partly drawn)
Inhibition [7]: 0%

COC(=O)CC/C=C\CC[C@H]1C(=O)C[C@@H](O)[C@@H]1/C=C/CC(C)(O)CCC1CCCCCC1 (stereo partly drawn)
ED50 [8]: ~0.095 mg/kg | ED50 [4]: > 3.16 mg/kg

COC(=O)CC/C=C\CC[C@H]1C(=O)C[C@@H](O)[C@@H]1/C=C/CC(C)(O)CCC1CC1 (stereo partly drawn)
ED50 [9]: 0.09 µg/kg | ED50 [10]: 0.273 mg/kg

COC(=O)CC/C=C\CC[C@H]1C(=O)C[C@@H](O)[C@@H]1/C=C/CC(C)(O)CCC1CCCC1 (stereo partly drawn)
ED50 [11]: 0.09 µg/kg | ED50 [12]: 1.31 mg/kg
